For data set [1], the system named is Pseudomonas aeruginosa. Put plainly: Antimicrobial activity against Pseudomonas aeruginosa ATCC 27853 assessed as inhibition of bacterial growth by broth microdilution method. The format is functional.
Data set [2] relates to Enterococcus faecalis. Kind of data set: Antimicrobial activity against vancomycin-resistant Enterococcus faecalis assessed as inhibition of bacterial growth by broth microdilution method. The format is functional. Put shortly:
(§1)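 Broth microdilution following a previously reported procedure. MIC was taken as the lowest concentration with no turbidity, meaning complete growth inhibition over the incubation period.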
For orientation: Dilution methods test growth across graded concentrations, often in twofold steps.

In data set [3] the test system is Escherichia coli. Put plainly: Antimicrobial activity against Escherichia coli ATCC 25922 assessed as inhibition of bacterial growth by broth microdilution method. The format is functional.
Data set [4] relates to Staphylococcus aureus. Put plainly: Antimicrobial activity against methicillin-resistant Staphylococcus aureus ATCC 33591 assessed as inhibition of bacterial growth by broth microdilution method. The format is functional. An outline of the steps: as §1
The subject of data set [5] is Staphylococcus epidermidis. Put plainly: Antimicrobial activity against methicillin-resistant Staphylococcus epidermidis RP62A assessed as inhibition of bacterial growth by broth microdilution method. The format is functional. An outline of the steps:
as §1

The nature of data set [6]: Induction of hemolysis in human RBC incubated for 1 hr. The format is cell-based, Erythrocyte. The following applies: human red blood cells (erythrocytes). An outline of the steps: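 Human RBCs pelleted at 3000 rpm for 10 min and made 5% v/v in 1x PBS, mixed 1:1 with compound at several concentrations, 37 °C for 1 h. Spun at 3500 rpm for 10 min; diluted supernatant read at 540 nm. Hemolysis % referenced to 2% Triton X-100 (100%) and PBS (0%). Three repeats, duplicates each.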

The test system of data set [7] is Staphylococcus aureus. Kind of data set: Antimicrobial activity against methicillin-resistant Staphylococcus aureus ATCC 33591 grown under presence of test compound at 1/2 MIC assessed as inhibition of bacterial growth measured after 14 passages by broth microdilution method relative to wild type. The format is functional. Put shortly:
(§2)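 Initial MIC by the standard broth microdilution procedure. Bacteria from the 1/2 MIC wells were made into a suspension of about 10^6 CFU/mL, incubated with compound at 37 °C for 24 h, and the MIC was measured again. This was repeated daily for 14 passages.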

The subject of data set [8] is Staphylococcus aureus. Kind of data set: Bactericidal activity against methicillin-resistant Staphylococcus aureus ATCC 33591 assessed as bacterial killing at 6.25 to 12.5 ug/ml incubated for 2 hrs by time-kill kinetics method. The format is functional, organism-based. The note with it: dose 6.25-12.5 µg/ml. Put shortly:
(§3)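 MRSA were grown in tryptic soy broth to 10^6 CFU/mL and exposed to compound at multiples of MIC, sampled for up to 2 h. Aliquots were diluted 10^2–10^4-fold and plated on TSB agar, incubated 24 h at 37 °C, and colonies counted. Run three times.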

For data set [9], the system named is Staphylococcus aureus. Kind of data set: Bactericidal activity against methicillin-resistant Staphylococcus aureus ATCC 33591 assessed as bacterial killing by measuring reduction in bacterial colony count at 16 to 32 x MIC measured within 10 mins by time-kill kinetics method. The following applies: dose 16-32 x MIC; time min <=10.
Data set [10] has as its system Cell membrane. Put plainly: Induction of cell membrane integrity loss in methicillin-resistant Staphylococcus aureus ATCC 33591 at 5 ug/ml incubated for 2 hrs by TEM analysis. The note with it: dose 5.0 µg/ml.
Data set [11] deals with Cell membrane. Put plainly: Induction of membrane depolarization in methicillin-resistant Staphylococcus aureus ATCC 33591 assessed as induction of membrane potential loss at 5 ug/ml incubated for 30 mins by DiSC3(5) dye based bacterial membrane depolarization assay. The following applies: dose 5.0 µg/ml. Put shortly: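 Mid-log MRSA were washed and resuspended at 10^8 CFU/mL in a 1:1:1 mix of 5 mM glucose, 5 mM HEPES and 100 mM KCl, with 2 µM DiSC3(5). Fluorescence (ex 622/em 670 nm) was read at room temperature until it reached its minimum after about 20 min. Compound was then added and the fluorescence rise recorded. Untreated negative control. Three runs in duplicate.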

Data set [12] concerns Cell membrane. Put plainly: Induction of cell membrane disruption in Escherichia coli ATCC 25922 at 2 times MIC incubated for 2 hrs by DAPI and PI staining based optical microscopy. An outline of the steps: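 Cells grown to ~2 × 10^6 cells, exposed 2 h, pelleted at 3000g for 15 min and PBS-washed. Stained with PI (5 µg/mL) then DAPI (10 µg/mL in water), each 15 min in the dark at 0 °C, then PBS-washed. Untreated controls handled identically. Imaged by 100x oil-immersion light microscopy; three repeats, duplicates each.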

Data set [13] concerns Escherichia coli. Kind of data set: Antimicrobial activity against Escherichia coli ATCC 25922 grown under presence of test compound at 1/2 MIC assessed as inhibition of bacterial growth measured after 14 passages by broth microdilution method relative to wild type. The format is functional, organism-based. Put shortly:
as §2

Data set [14] deals with Escherichia coli. Put plainly: Inhibition of biofilm formation in Escherichia coli ATCC 25922 at 3 ug/ml incubated overnight by crystal violet staining based method. The format is functional. Put shortly: (§4)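 Overnight-grown (12 h) bacteria diluted 1:100 into 10% MHII broth and incubated with compound overnight at 37 °C. OD600 recorded, then biomass by crystal violet, expressed as CV OD/growth OD and normalized to untreated control. Triplicate, mean ± STDEV.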

Data set [15] concerns Escherichia coli. Kind of data set: Inhibition of biofilm formation in Escherichia coli ATCC 25922 at 1.5 ug/ml incubated overnight by crystal violet staining based method. The format is functional. Put shortly: as §4
The test system of data set [16] is Cell membrane. Kind of data set: Induction of cell membrane disruption in methicillin-resistant Staphylococcus aureus ATCC 33591 at 2 times MIC incubated for 2 hrs by DAPI and PI staining based optical microscopy. An outline of the steps:
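Bacteria at about 2 × 10^6 cells were treated at 2 × MIC for 2 h, then centrifuged and washed in PBS. They were stained with PI (5 µg/mL) and then DAPI (10 µg/mL), each for 15 min in the dark at 0 °C. Imaged by oil-immersion light microscopy at 100×. Untreated controls were processed identically. Three runs in duplicate.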

For data set [17], the system named is Staphylococcus aureus. Put plainly: Bactericidal activity against methicillin-resistant Staphylococcus aureus ATCC 33591 assessed as bacterial killing by measuring reduction in bacterial colony count at 64 times MIC incubated for 2 hrs by time-kill kinetics method. The format is functional, organism-based. An outline of the steps:
as §3

≈ marks a conversion by molar mass, not a printed value. Calls of active or inactive are those of the source. The rule behind the calls is not given here. Where only a bound is given, the exact number is not on record here.

As for `CCCCCCCCCCCCCNC(=O)[C@H](CCCCN)NC(=O)c1ccc(C(=O)N[C@@H](CCCCN)C(=O)NCCCCCCCCCCCCC)cc1`, the MIC entry in [1], in data set [2] and in data set [3] was “inactive” throughout. In addition, the minimum inhibitory concentration (MIC) in data set [4] and in data set [5] was 6 mg/L (≈ 7.64 µM) each time.
Take `NCCCC[C@H](NC(=O)c1ccc(C(=O)N[C@@H](CCCCN)C(=O)NCc2ccc(-c3ccccc3)cc2)cc1)C(=O)NCc1ccc(-c2ccccc2)cc1`: the MIC (in general, the least concentration at which growth counts as inhibited) in data set [1] was found to be 12 mg/L (≈ 15.9 µM); in data set [3] it was 3 mg/L (≈ 3.98 µM); in [4] it was 3 mg/L (≈ 3.98 µM); in data set [5], 6 mg/L (≈ 7.97 µM). In data set [2], the MIC entry is “inactive”. In addition, the 50% haemolytic concentration (HC50) – broadly, the concentration that lyses half of the red blood cells – at 1 h in data set [6] is more than 250 µg/mL.
Consider `CCCCCCCCNC(=O)[C@H](CCCCN)NC(=O)c1ccc(C(=O)N[C@@H](CCCCN)C(=O)NCCCCCCCC)cc1`, for which the MIC in data set [1] stood at 3 mg/L (≈ 4.65 µM); in data set [3] it was 0.75 mg/L (≈ 1.16 µM); in data set [4], 1.5 mg/L (≈ 2.33 µM); in data set [5] it was 3 mg/L (≈ 4.65 µM). In addition, the MIC result in [2] was “inactive”. Also, the 50% haemolytic concentration (HC50) at 1 h in [6] is more than 250 µg/mL.
As to `CCCCCCCCCCCCNC(=O)[C@H](CCCCN)NC(=O)c1ccc(C(=O)N[C@@H](CCCCN)C(=O)NCCCCCCCCCCCC)cc1`, the MIC in data set [1] was 12 mg/L (≈ 15.8 µM); in data set [3], 3 mg/L (≈ 3.96 µM); in data set [4], 3 mg/L (≈ 3.96 µM); in [5] it was 6 mg/L (≈ 7.92 µM). For the same molecule, the MIC entry in data set [2] is “inactive”. The same molecule gave a 50% haemolytic concentration (HC50) at 1 h in [6] of more than 250 µg/mL.
Turning to `CCCCCCCCCNC(=O)[C@H](CCCCN)NC(=O)c1ccc(C(=O)N[C@@H](CCCCN)C(=O)NCCCCCCCCC)cc1`, the minimum inhibitory concentration (MIC) in data set [1] was determined as 3 mg/L (≈ 4.46 µM); in data set [2], 3 mg/L (≈ 4.46 µM); in data set [3], 0.75 mg/L (≈ 1.11 µM); in [4], 0.75 mg/L (≈ 1.11 µM); in data set [5], 1.5 mg/L (≈ 2.23 µM). The outcome in data set [7], in data set [10], in data set [11], in data set [12], in [13] and in [16] was Active. Besides, in data set [8], the outcome was inactive. For the same molecule, the Activity in [9] worked out at 3.74 log10CFU/ml. The molecule further showed an HC50 at 1 h in data set [6] of 180 µg/mL. In addition, the inhibition – broadly, the share of the control response that was lost under treatment – at 3 µg/mL in [14] was 70%. The molecule further showed an inhibition at 1.5 µg/mL in [15] of 50%.
Regarding `CCCCCCCCCCCCCCNC(=O)[C@H](CCCCN)NC(=O)c1ccc(C(=O)N[C@@H](CCCCN)C(=O)NCCCCCCCCCCCCCC)cc1`, the MIC result in [1], in data set [2], in [3], in data set [4] and in [5] was “inactive” throughout.
With `CCCCCCCNC(=O)[C@H](CCCCN)NC(=O)c1ccc(C(=O)N[C@@H](CCCCN)C(=O)NCCCCCCC)cc1`, the MIC entry in data set [1], in data set [2], in data set [4] and in data set [5] was “inactive” each time. Moreover, in data set [3], the MIC came out at 6 mg/L (≈ 9.73 µM).
`CCn1cc(C(=O)O)c(=O)c2cc(F)c(N3CCNCC3)cc21` [NORFLOXACIN]: the Ratio in [7] is more than 80. In addition, in data set [17], the result was inactive.
For `CCCCCCNC(=O)[C@H](CCCCN)NC(=O)c1ccc(C(=O)N[C@@H](CCCCN)C(=O)NCCCCCC)cc1`, the MIC entry in data set [1], in data set [2], in data set [3], in data set [4] and in data set [5] was “inactive” each time.
On to `CCCCCCCCCCNC(=O)[C@H](CCCCN)NC(=O)c1ccc(C(=O)N[C@@H](CCCCN)C(=O)NCCCCCCCCCC)cc1`, for which the MIC result in data set [1] was “inactive”. The minimal inhibitory concentration (MIC) in [2] turned out to be 3 mg/L (≈ 4.28 µM); in data set [3], 3 mg/L (≈ 4.28 µM); in [4], 1.5 mg/L (≈ 2.14 µM); in [5], 6 mg/L (≈ 8.56 µM). The HC50 at 1 h in [6] was 250 µg/mL.
